{"source": "ChEMBL document CHEMBL1157870", "about": "“Synthesis of 3-((2,4-dichlorophenoxy)methyl)-1,2,4-triazolo(thiadiazoles and thiadiazines) as anti-inflammatory and molluscicidal agents” (Eur J Med Chem, 2010)", "key": {"Rattus norvegicus [1]": {"system": "Rattus norvegicus", "test": "Antiinflammatory activity against carrageenan-induced paw edema in po dosed rat administered 1 hr before carrageenan challenge assessed after 2 hrs", "type": "functional", "how_it_was_run": "(§1)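 Rats of about 200 g dosed orally; 1 h later, 1 mg carrageenan in […] physiological solution injected subplantar into the hind left paw. Paw volume measured hourly for 4 h by plethysmometer, dipping the paw in 0.45% saline. Read-out is % change in paw volume versus baseline, given as % inhibition of oedema ± S.E. Indomethacin served as reference.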"}, "Rattus norvegicus [2]": {"system": "Rattus norvegicus", "test": "Antiinflammatory activity against carrageenan-induced paw edema in po dosed rat administered 1 hr before carrageenan challenge assessed after 1 hr", "type": "functional", "how_it_was_run": "as §1"}, "Rattus norvegicus [3]": {"system": "Rattus norvegicus", "test": "Antiinflammatory activity against carrageenan-induced paw edema in po dosed rat administered 1 hr before carrageenan challenge assessed after 3 hrs", "type": "functional", "how_it_was_run": "as §1"}, "Rattus norvegicus [4]": {"system": "Rattus norvegicus", "test": "Antiinflammatory activity against carrageenan-induced paw edema in po dosed rat administered 1 hr before carrageenan challenge assessed after 4 hrs", "type": "functional", "how_it_was_run": "as §1"}, "Biomphalaria alexandrina": {"system": "Biomphalaria alexandrina", "test": "Molluscicidal activity against Biomphalaria alexandrina assessed as mortality at 10 ppm after 24 hrs", "type": "organism-based", "conditions": "in vivo", "how_it_was_run": "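Compounds dissolved with a few drops of Tween 20 and 2 mL DMSO, then diluted with untreated Nile raw water to 1, 5 or 10 ppm in aerated glass jars. Ten snails per concentration held 24 h at 25 °C. Mean number killed over three repeats recorded. Controls received Tween 20/DMSO in water; Bayluscide served as reference. Follows WHO guidelines, modified.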"}}}
{"smiles": "Clc1ccc(OCc2nnc3snnn23)c(Cl)c1", "values": [{"measurement": "inhibition (INH)", "setting": "Rattus norvegicus [1]", "result": 94.8, "unit": "%"}, {"measurement": "inhibition (INH)", "setting": "Rattus norvegicus [2]", "result": 70.78, "unit": "%"}, {"measurement": "inhibition (INH)", "setting": "Rattus norvegicus [3]", "result": 108.482, "unit": "%"}, {"measurement": "inhibition (INH)", "setting": "Rattus norvegicus [4]", "result": 74.03, "unit": "%"}, {"measurement": "Activity", "setting": "Biomphalaria alexandrina", "result": "Toxic"}]}
{"smiles": "Clc1ccc(OCc2nnc3n2N=C(c2ccccc2)CS3)c(Cl)c1", "values": [{"measurement": "inhibition (INH)", "setting": "Rattus norvegicus [1]", "result": 45.62, "unit": "%"}, {"measurement": "inhibition (INH)", "setting": "Rattus norvegicus [2]", "result": 27.66, "unit": "%"}, {"measurement": "inhibition (INH)", "setting": "Rattus norvegicus [3]", "result": 60.42, "unit": "%"}, {"measurement": "inhibition (INH)", "setting": "Rattus norvegicus [4]", "result": 48.51, "unit": "%"}]}
{"smiles": "Clc1ccc(OCc2nnc3sc(-c4ccco4)nn23)c(Cl)c1", "values": [{"measurement": "inhibition (INH)", "setting": "Rattus norvegicus [1]", "result": 54.62, "unit": "%"}, {"measurement": "inhibition (INH)", "setting": "Rattus norvegicus [2]", "result": 51.38, "unit": "%"}, {"measurement": "inhibition (INH)", "setting": "Rattus norvegicus [3]", "result": 99.24, "unit": "%"}, {"measurement": "inhibition (INH)", "setting": "Rattus norvegicus [4]", "result": 93.97, "unit": "%"}]}
{"smiles": "Clc1ccc(OCc2nn3c(COc4ccc(Cl)cc4Cl)nnc3s2)c(Cl)c1", "values": [{"measurement": "inhibition (INH)", "setting": "Rattus norvegicus [1]", "result": 48.4, "unit": "%"}, {"measurement": "inhibition (INH)", "setting": "Rattus norvegicus [2]", "result": 26.95, "unit": "%"}, {"measurement": "inhibition (INH)", "setting": "Rattus norvegicus [3]", "result": 63.15, "unit": "%"}, {"measurement": "inhibition (INH)", "setting": "Rattus norvegicus [4]", "result": 58.48, "unit": "%"}]}
{"smiles": "O=[N+]([O-])c1ccc(-c2nn3c(COc4ccc(Cl)cc4Cl)nnc3s2)c([N+](=O)[O-])c1", "values": [{"measurement": "inhibition (INH)", "setting": "Rattus norvegicus [1]", "result": 66.06, "unit": "%"}, {"measurement": "inhibition (INH)", "setting": "Rattus norvegicus [2]", "result": 32.16, "unit": "%"}, {"measurement": "inhibition (INH)", "setting": "Rattus norvegicus [3]", "result": 68.04, "unit": "%"}, {"measurement": "inhibition (INH)", "setting": "Rattus norvegicus [4]", "result": 63.95, "unit": "%"}]}
{"smiles": "COc1ccc(-c2nn3c(COc4ccc(Cl)cc4Cl)nnc3s2)cc1", "values": [{"measurement": "inhibition (INH)", "setting": "Rattus norvegicus [1]", "result": 46.22, "unit": "%"}, {"measurement": "inhibition (INH)", "setting": "Rattus norvegicus [2]", "result": 26.75, "unit": "%"}, {"measurement": "inhibition (INH)", "setting": "Rattus norvegicus [3]", "result": 56.34, "unit": "%"}, {"measurement": "inhibition (INH)", "setting": "Rattus norvegicus [4]", "result": 44.34, "unit": "%"}]}
{"smiles": "Nn1c(S)nnc1COc1ccc(Cl)cc1Cl", "values": [{"measurement": "inhibition (INH)", "setting": "Rattus norvegicus [1]", "result": 60.3, "unit": "%"}, {"measurement": "inhibition (INH)", "setting": "Rattus norvegicus [2]", "result": 50, "unit": "%"}, {"measurement": "inhibition (INH)", "setting": "Rattus norvegicus [3]", "result": 102.8511, "unit": "%"}, {"measurement": "inhibition (INH)", "setting": "Rattus norvegicus [4]", "result": 81.75, "unit": "%"}, {"measurement": "Activity", "setting": "Biomphalaria alexandrina", "result": "Toxic"}]}
{"smiles": "Clc1ccc(OCc2nnc3n2N=C(c2cc4ccccc4o2)/C(=C/c2cn(-c4ccccc4)nc2-c2cc4ccccc4o2)S3)c(Cl)c1", "values": [{"measurement": "inhibition (INH)", "setting": "Rattus norvegicus [1]", "result": 41.32, "unit": "%"}, {"measurement": "inhibition (INH)", "setting": "Rattus norvegicus [2]", "result": 29.71, "unit": "%"}, {"measurement": "inhibition (INH)", "setting": "Rattus norvegicus [3]", "result": 59.66, "unit": "%"}, {"measurement": "inhibition (INH)", "setting": "Rattus norvegicus [4]", "result": 35.78, "unit": "%"}]}
{"smiles": "COc1ccc2c(c1)c(CC(=O)O)c(C)n2C(=O)c1ccc(Cl)cc1", "note": "[INDOMETHACIN]", "values": [{"measurement": "inhibition (INH)", "setting": "Rattus norvegicus [1]", "result": 20.97, "unit": "%"}, {"measurement": "inhibition (INH)", "setting": "Rattus norvegicus [2]", "result": 24.8, "unit": "%"}, {"measurement": "inhibition (INH)", "setting": "Rattus norvegicus [3]", "result": 26.29, "unit": "%"}, {"measurement": "inhibition (INH)", "setting": "Rattus norvegicus [4]", "result": 20.19, "unit": "%"}]}
{"smiles": "O=C(Nc1ccc([N+](=O)[O-])cc1Cl)c1cc(Cl)ccc1O", "note": "[NICLOSAMIDE]", "values": [{"measurement": "Activity", "setting": "Biomphalaria alexandrina", "result": "Toxic"}]}
